For orientation: MIC80 means the lowest concentration that inhibits either 80% of growth or 80% of the strains tested, depending on the study. A low value points to greater potency.

The values below come from ChEMBL document CHEMBL1153921, “Design, synthesis, and biological evaluation of novel 1-(1H-1,2,4-triazole-1-yl)-2-(2,4-difluorophenyl)-3-substituted benzylamino-2-propanols” (2009).

The structures appear in SMILES notation. Converted amounts (≈) assume the structure as drawn.

Assay type in all cases: functional
The subject of one assay is Candida parapsilosis. In words: Antimicrobial activity against Candida parapsilosis by micro-broth dilution method. The conditions noted are these: Lodderomyces parapsilosis. The method in brief: (§1)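 Clinical isolates. Tested by broth microdilution in 96-well plates following NCCLS M27-A2. MIC80, the minimum concentration inhibiting growth by 80%, was recorded. Marketed reference antifungals were included as positive controls.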
(In general: In broth dilution the organism is exposed to a series of concentrations in liquid medium.)

The next assay relates to Pichia kudriavzevii. Put plainly: Antimicrobial activity against Candida krusei by micro-broth dilution method. Put shortly: as §1
The subject of a further assay is Candida albicans. Put plainly: Antimicrobial activity against Candida albicans by micro-broth dilution method. The method in brief: (§2)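 ATCC standard strains. Broth microdilution in 96-well plates following NCCLS M27-A2 (reference broth dilution method for yeasts). Endpoint is MIC80, the lowest concentration giving 80% growth inhibition. Marketed reference antifungals ran alongside as positive controls.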

Another assay relates to Cryptococcus neoformans. Put plainly: Antimicrobial activity against Cryptococcus neoformans by micro-broth dilution method. The method in brief: as §2
A further assay has as its system Aspergillus fumigatus. Put plainly: Antimicrobial activity against Aspergillus fumigatus by micro-broth dilution method. Put shortly: as §1
The test system of another assay is Candida tropicalis. Put plainly: Antimicrobial activity against Candida tropicalis by micro-broth dilution method. Put shortly: as §1
The subject of a further assay is Trichophyton rubrum. Put plainly: Antimicrobial activity against Trichophyton rubrum by micro-broth dilution method. Put shortly: as §1
The next assay deals with Nannizzia gypsea. Put plainly: Antimicrobial activity against Microsporum gypseum by micro-broth dilution method. Put shortly: as §1

In the case of `CCC(C)n1ncn(-c2ccc(N3CCN(c4ccc(OCC5COC(Cn6cncn6)(c6ccc(Cl)cc6Cl)O5)cc4)CC3)cc2)c1=O` (stereo unspecified) [ITRACONAZOLE], the MIC80 was 0.125 µg/mL (≈ 0.177 µM) with Candida parapsilosis; 0.5 µg/mL (≈ 0.709 µM) against Pichia kudriavzevii; 0.0625 µg/mL (≈ 0.0886 µM) in the assay with Candida albicans; 0.125 µg/mL (≈ 0.177 µM) in the assay on Cryptococcus neoformans; 0.5 µg/mL (≈ 0.709 µM) against Aspergillus fumigatus; 0.125 µg/mL (≈ 0.177 µM) against Candida tropicalis. Also, the MIC80 is 0.125 µg/mL (≈ 0.177 µM) against Trichophyton rubrum and 0.0625 µg/mL (≈ 0.0886 µM) in the assay on Nannizzia gypsea.
`CCCN(Cc1ccc(CC)cc1)CC(O)(Cn1cncn1)c1ccc(F)cc1F` (stereo unspecified): the MIC80 in the assay on Candida parapsilosis was 0.25 µg/mL (≈ 0.603 µM); against Pichia kudriavzevii, 1 µg/mL (≈ 2.41 µM); against Candida albicans, 0.0156 µg/mL (≈ 0.0376 µM); in the assay on Cryptococcus neoformans, 1 µg/mL (≈ 2.41 µM); with Aspergillus fumigatus, > 64 µg/mL; with Candida tropicalis, 0.25 µg/mL (≈ 0.603 µM). Further, the MIC80 in the assay on Trichophyton rubrum worked out at 1 µg/mL (≈ 2.41 µM); against Nannizzia gypsea it was 0.25 µg/mL (≈ 0.603 µM).
On to `CCCCN(Cc1ccccc1Cl)CC(O)(Cn1cncn1)c1ccc(F)cc1F` (stereo unspecified), for which the MIC80 with Candida parapsilosis is 0.25 µg/mL (≈ 0.575 µM); with Pichia kudriavzevii it was 1 µg/mL (≈ 2.3 µM); against Candida albicans, 1 µg/mL (≈ 2.3 µM); against Cryptococcus neoformans, 0.25 µg/mL (≈ 0.575 µM); in the assay on Aspergillus fumigatus it was > 64 µg/mL; against Candida tropicalis it was 0.25 µg/mL (≈ 0.575 µM). In addition, the MIC80 in the assay on Trichophyton rubrum came to 1 µg/mL (≈ 2.3 µM); in the assay on Nannizzia gypsea, 0.25 µg/mL (≈ 0.575 µM).
On to `CC(C)N(Cc1cccc(Cl)c1)CC(O)(Cn1cncn1)c1ccc(F)cc1F` (stereo unspecified), for which the MIC80 was 0.25 µg/mL (≈ 0.594 µM) in the assay with Candida parapsilosis; 0.25 µg/mL (≈ 0.594 µM) with Pichia kudriavzevii; 0.0156 µg/mL (≈ 0.0371 µM) with Candida albicans; 1 µg/mL (≈ 2.38 µM) in the assay on Cryptococcus neoformans; > 64 µg/mL against Aspergillus fumigatus; 1 µg/mL (≈ 2.38 µM) in the assay with Candida tropicalis. For the same molecule, the MIC80 against Trichophyton rubrum is 0.25 µg/mL (≈ 0.594 µM); in the assay with Nannizzia gypsea, 1 µg/mL (≈ 2.38 µM).
As to `CC(C)N(Cc1cccc(F)c1)CC(O)(Cn1cncn1)c1ccc(F)cc1F` (stereo unspecified), the MIC80 amounted to 0.0625 µg/mL (≈ 0.155 µM) in the assay with Candida parapsilosis; 0.0625 µg/mL (≈ 0.155 µM) against Pichia kudriavzevii; 0.0625 µg/mL (≈ 0.155 µM) in the assay with Candida albicans; 0.0625 µg/mL (≈ 0.155 µM) against Cryptococcus neoformans; 64 µg/mL (≈ 158 µM) with Aspergillus fumigatus; 0.0625 µg/mL (≈ 0.155 µM) in the assay on Candida tropicalis. The figures for the MIC80 in the assay with Trichophyton rubrum and in the assay on Nannizzia gypsea were 0.25 µg/mL (≈ 0.618 µM) and 0.0625 µg/mL (≈ 0.155 µM), respectively.
As for `CCCN(Cc1ccccc1Br)CC(O)(Cn1cncn1)c1ccc(F)cc1F` (stereo unspecified), the MIC80 in the assay on Candida parapsilosis is 0.0039 µg/mL (≈ 0.00838 µM); in the assay with Pichia kudriavzevii, 0.25 µg/mL (≈ 0.537 µM); against Candida albicans, 0.0625 µg/mL (≈ 0.134 µM); in the assay on Cryptococcus neoformans it was 0.25 µg/mL (≈ 0.537 µM); with Aspergillus fumigatus, > 64 µg/mL; against Candida tropicalis, 0.25 µg/mL (≈ 0.537 µM). Further, the MIC80 against Trichophyton rubrum worked out at 1 µg/mL (≈ 2.15 µM); with Nannizzia gypsea, 0.0625 µg/mL (≈ 0.134 µM).
As to `CC(C)N(Cc1ccccc1Br)CC(O)(Cn1cncn1)c1ccc(F)cc1F` (stereo unspecified), the MIC80 against Candida parapsilosis was 0.0625 µg/mL (≈ 0.134 µM); against Pichia kudriavzevii, 0.25 µg/mL (≈ 0.537 µM); in the assay on Candida albicans, 0.25 µg/mL (≈ 0.537 µM); against Cryptococcus neoformans, 0.25 µg/mL (≈ 0.537 µM); against Aspergillus fumigatus, > 64 µg/mL; with Candida tropicalis, 0.0625 µg/mL (≈ 0.134 µM). The MIC80 was found to be 0.0625 µg/mL (≈ 0.134 µM) in the assay with Trichophyton rubrum and 0.0156 µg/mL (≈ 0.0335 µM) in the assay on Nannizzia gypsea.
For `CCCCN(Cc1ccc(Cl)cc1Cl)CC(O)(Cn1cncn1)c1ccc(F)cc1F` (stereo unspecified), the MIC80 against Candida parapsilosis is 4 µg/mL (≈ 8.52 µM); with Pichia kudriavzevii, 16 µg/mL (≈ 34.1 µM); against Candida albicans, 0.0039 µg/mL (≈ 0.00831 µM); against Cryptococcus neoformans it was 1 µg/mL (≈ 2.13 µM); in the assay with Aspergillus fumigatus, > 64 µg/mL; against Candida tropicalis, 1 µg/mL (≈ 2.13 µM). In addition, the MIC80 was 16 µg/mL (≈ 34.1 µM) with Trichophyton rubrum and 0.25 µg/mL (≈ 0.533 µM) with Nannizzia gypsea.
As for `CC(C)N(Cc1ccc(F)cc1)CC(O)(Cn1cncn1)c1ccc(F)cc1F` (stereo unspecified), the MIC80 is 0.0625 µg/mL (≈ 0.155 µM) with Candida parapsilosis; 0.0625 µg/mL (≈ 0.155 µM) in the assay on Pichia kudriavzevii; 0.0625 µg/mL (≈ 0.155 µM) in the assay on Candida albicans; 0.0625 µg/mL (≈ 0.155 µM) against Cryptococcus neoformans; > 64 µg/mL in the assay with Aspergillus fumigatus; 0.25 µg/mL (≈ 0.618 µM) against Candida tropicalis. The MIC80 against Trichophyton rubrum stood at 0.25 µg/mL (≈ 0.618 µM); in the assay with Nannizzia gypsea it was 0.0625 µg/mL (≈ 0.155 µM).
Regarding `CCCN(Cc1ccc(Br)cc1)CC(O)(Cn1cncn1)c1ccc(F)cc1F` (stereo unspecified), the MIC80 is 0.0156 µg/mL (≈ 0.0335 µM) against Candida parapsilosis; 0.25 µg/mL (≈ 0.537 µM) against Pichia kudriavzevii; 0.0625 µg/mL (≈ 0.134 µM) in the assay with Candida albicans; 0.25 µg/mL (≈ 0.537 µM) against Cryptococcus neoformans; > 64 µg/mL in the assay on Aspergillus fumigatus; 0.0625 µg/mL (≈ 0.134 µM) against Candida tropicalis. Further, the MIC80 came to 0.25 µg/mL (≈ 0.537 µM) in the assay with Trichophyton rubrum and 0.0625 µg/mL (≈ 0.134 µM) against Nannizzia gypsea.
As for `CCCN(Cc1ccccc1F)CC(O)(Cn1cncn1)c1ccc(F)cc1F` (stereo unspecified), the MIC80 with Candida parapsilosis is 0.0625 µg/mL (≈ 0.155 µM); in the assay with Pichia kudriavzevii, 0.0625 µg/mL (≈ 0.155 µM); with Candida albicans, 0.0156 µg/mL (≈ 0.0386 µM); in the assay with Cryptococcus neoformans it was 0.25 µg/mL (≈ 0.618 µM); in the assay with Aspergillus fumigatus, > 64 µg/mL; against Candida tropicalis, 0.0625 µg/mL (≈ 0.155 µM). The MIC80 with Trichophyton rubrum stood at 1 µg/mL (≈ 2.47 µM); in the assay with Nannizzia gypsea it was 0.0156 µg/mL (≈ 0.0386 µM).
Consider `CCCCN(Cc1ccccc1F)CC(O)(Cn1cncn1)c1ccc(F)cc1F` (stereo unspecified), for which the MIC80 with Candida parapsilosis came to 0.25 µg/mL (≈ 0.597 µM); against Pichia kudriavzevii, 0.25 µg/mL (≈ 0.597 µM); with Candida albicans, 0.0625 µg/mL (≈ 0.149 µM); with Cryptococcus neoformans, 0.25 µg/mL (≈ 0.597 µM); against Aspergillus fumigatus, 16 µg/mL (≈ 38.2 µM); in the assay on Candida tropicalis it was 0.25 µg/mL (≈ 0.597 µM). Also, the MIC80 against Trichophyton rubrum amounted to 1 µg/mL (≈ 2.39 µM); against Nannizzia gypsea, 0.25 µg/mL (≈ 0.597 µM).
